In ChEMBL document CHEMBL2150846, “Optimization of an ether series of mGlu5 positive allosteric modulators: molecular determinants of MPEP-site interaction crossover” (Bioorg Med Chem Lett, 2012):
One block for each compound: values may come before it. Activity calls are given as the source filed them. The rule behind the calls is not given here.

Tests used:
[1] = target: T1, Metabotropic glutamate receptor 5 (Rattus norvegicus, UniProt P31424); assay: Positive allosteric modulation of rat mGluR5 expressed in human HEK293 cells assessed as calcium mobilization; assay type: functional, cell-based
T1 sequence (P31424 whole entry): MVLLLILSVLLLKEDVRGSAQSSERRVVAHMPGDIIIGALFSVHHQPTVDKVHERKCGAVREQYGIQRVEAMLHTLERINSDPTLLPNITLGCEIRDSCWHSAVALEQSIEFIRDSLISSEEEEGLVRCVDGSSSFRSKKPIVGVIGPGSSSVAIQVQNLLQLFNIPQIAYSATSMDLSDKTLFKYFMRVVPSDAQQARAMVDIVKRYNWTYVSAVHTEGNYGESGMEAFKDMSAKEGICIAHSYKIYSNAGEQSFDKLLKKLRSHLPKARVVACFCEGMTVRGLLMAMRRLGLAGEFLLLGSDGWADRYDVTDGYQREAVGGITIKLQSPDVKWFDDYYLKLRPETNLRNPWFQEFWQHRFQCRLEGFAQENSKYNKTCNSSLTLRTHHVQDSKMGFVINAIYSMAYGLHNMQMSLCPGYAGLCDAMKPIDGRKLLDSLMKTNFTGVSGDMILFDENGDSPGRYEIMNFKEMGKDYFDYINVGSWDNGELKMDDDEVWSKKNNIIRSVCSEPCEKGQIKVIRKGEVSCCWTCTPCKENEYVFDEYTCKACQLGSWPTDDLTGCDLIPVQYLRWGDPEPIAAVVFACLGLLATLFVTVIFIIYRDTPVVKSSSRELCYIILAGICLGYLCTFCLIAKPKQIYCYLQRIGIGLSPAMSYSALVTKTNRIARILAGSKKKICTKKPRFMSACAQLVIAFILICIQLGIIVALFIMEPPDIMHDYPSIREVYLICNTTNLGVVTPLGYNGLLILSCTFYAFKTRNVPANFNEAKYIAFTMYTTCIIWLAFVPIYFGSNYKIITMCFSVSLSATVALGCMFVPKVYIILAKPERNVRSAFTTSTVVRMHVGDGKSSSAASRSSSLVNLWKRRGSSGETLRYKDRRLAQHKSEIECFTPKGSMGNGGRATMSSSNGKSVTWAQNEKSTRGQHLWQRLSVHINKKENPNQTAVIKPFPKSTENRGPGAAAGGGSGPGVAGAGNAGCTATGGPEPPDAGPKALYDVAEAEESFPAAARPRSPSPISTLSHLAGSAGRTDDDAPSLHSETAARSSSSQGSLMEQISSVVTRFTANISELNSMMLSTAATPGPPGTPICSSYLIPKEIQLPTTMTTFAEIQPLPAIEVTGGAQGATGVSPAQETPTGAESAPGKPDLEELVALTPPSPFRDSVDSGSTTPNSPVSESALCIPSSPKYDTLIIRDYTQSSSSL
Method in brief: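 Calcium mobilization in HEK293 cells expressing rat mGlu5, used to obtain functional EC50. pEC50 is the mean of three independent determinations, with coefficient of variation <0.05.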

[2] = target: Metabotropic glutamate receptor 5 (Rattus norvegicus) (UniProt P31424); assay: Displacement of [3H]methoxyPEPy from rat mGluR5 expressed in human HEK293 cells at 10 uM after 1 hr by scintillation counter; assay type: cell-based
Sequence of Metabotropic glutamate receptor 5 (Rattus norvegicus) (P31424 21-1203 limits assumed): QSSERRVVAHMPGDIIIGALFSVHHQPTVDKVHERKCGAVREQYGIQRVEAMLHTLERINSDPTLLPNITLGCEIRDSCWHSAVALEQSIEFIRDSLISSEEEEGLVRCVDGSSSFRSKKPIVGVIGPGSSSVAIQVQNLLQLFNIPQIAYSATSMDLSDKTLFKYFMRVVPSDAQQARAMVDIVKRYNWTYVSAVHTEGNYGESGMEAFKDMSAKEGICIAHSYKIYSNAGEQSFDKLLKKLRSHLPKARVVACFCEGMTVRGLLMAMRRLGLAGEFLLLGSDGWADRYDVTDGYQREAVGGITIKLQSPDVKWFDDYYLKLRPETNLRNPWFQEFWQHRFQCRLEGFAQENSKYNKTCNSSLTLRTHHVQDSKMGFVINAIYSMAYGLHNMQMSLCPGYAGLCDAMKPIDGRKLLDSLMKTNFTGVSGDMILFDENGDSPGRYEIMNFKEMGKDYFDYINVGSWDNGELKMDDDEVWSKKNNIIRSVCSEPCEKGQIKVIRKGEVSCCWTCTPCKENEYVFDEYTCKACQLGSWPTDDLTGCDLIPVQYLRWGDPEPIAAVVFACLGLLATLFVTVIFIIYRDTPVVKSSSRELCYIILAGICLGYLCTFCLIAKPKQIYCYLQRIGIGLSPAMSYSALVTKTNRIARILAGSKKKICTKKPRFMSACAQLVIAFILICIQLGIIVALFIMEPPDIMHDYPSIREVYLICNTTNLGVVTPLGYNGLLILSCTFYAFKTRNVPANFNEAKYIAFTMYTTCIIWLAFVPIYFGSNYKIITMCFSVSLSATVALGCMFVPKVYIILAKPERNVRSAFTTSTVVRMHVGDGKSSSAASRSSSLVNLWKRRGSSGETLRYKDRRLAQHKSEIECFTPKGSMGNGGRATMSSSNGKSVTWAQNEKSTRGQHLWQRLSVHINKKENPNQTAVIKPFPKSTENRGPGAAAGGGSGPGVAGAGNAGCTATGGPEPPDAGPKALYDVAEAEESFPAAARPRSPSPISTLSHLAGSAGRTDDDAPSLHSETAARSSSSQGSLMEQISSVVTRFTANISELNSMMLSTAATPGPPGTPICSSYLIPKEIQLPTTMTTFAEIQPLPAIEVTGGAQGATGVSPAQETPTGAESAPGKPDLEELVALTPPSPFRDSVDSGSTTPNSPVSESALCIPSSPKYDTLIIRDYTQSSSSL
Method in brief: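 Single-concentration binding to the MPEP site, read as % displacement of [3H]methoxyPEPy at 10 μM test compound. Values are the average of two determinations.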

[3] = system: Brain; assay: Fraction unbound in rat brain; assay type: ADME, tissue-based
[4] = target: Metabotropic glutamate receptor 5 (Rattus norvegicus) (UniProt P31424); assay: Positive allosteric modulation of rat mGlu5 expressed in human HEK293 cells relative to glutamate; assay type: cell-based
[5] = Terminal half life in rat at 1 mg/kg, iv and 10 mg/kg, po; assay type: ADME, organism-based; details: in vivo, read-out: beta t1/2 (converted)
Method in brief: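 Non-crossover rat PK study with 1 mg/kg IV dosing and 10 mg/kg PO dosing in 20% β-CD. Plasma clearance and terminal half-life were determined.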

[6] = target: Metabotropic glutamate receptor 8 (Homo sapiens, UniProt O00222); assay: Positive allosteric modulation of mGluR8
[7] = target: T2, Metabotropic glutamate receptor 5 (Homo sapiens, UniProt P41594); assay: Positive allosteric modulation of human mGluR5 expressed in HEK293 cells assessed as calcium mobilization; assay type: functional, cell-based
Target sequence in this assay (P41594 whole entry): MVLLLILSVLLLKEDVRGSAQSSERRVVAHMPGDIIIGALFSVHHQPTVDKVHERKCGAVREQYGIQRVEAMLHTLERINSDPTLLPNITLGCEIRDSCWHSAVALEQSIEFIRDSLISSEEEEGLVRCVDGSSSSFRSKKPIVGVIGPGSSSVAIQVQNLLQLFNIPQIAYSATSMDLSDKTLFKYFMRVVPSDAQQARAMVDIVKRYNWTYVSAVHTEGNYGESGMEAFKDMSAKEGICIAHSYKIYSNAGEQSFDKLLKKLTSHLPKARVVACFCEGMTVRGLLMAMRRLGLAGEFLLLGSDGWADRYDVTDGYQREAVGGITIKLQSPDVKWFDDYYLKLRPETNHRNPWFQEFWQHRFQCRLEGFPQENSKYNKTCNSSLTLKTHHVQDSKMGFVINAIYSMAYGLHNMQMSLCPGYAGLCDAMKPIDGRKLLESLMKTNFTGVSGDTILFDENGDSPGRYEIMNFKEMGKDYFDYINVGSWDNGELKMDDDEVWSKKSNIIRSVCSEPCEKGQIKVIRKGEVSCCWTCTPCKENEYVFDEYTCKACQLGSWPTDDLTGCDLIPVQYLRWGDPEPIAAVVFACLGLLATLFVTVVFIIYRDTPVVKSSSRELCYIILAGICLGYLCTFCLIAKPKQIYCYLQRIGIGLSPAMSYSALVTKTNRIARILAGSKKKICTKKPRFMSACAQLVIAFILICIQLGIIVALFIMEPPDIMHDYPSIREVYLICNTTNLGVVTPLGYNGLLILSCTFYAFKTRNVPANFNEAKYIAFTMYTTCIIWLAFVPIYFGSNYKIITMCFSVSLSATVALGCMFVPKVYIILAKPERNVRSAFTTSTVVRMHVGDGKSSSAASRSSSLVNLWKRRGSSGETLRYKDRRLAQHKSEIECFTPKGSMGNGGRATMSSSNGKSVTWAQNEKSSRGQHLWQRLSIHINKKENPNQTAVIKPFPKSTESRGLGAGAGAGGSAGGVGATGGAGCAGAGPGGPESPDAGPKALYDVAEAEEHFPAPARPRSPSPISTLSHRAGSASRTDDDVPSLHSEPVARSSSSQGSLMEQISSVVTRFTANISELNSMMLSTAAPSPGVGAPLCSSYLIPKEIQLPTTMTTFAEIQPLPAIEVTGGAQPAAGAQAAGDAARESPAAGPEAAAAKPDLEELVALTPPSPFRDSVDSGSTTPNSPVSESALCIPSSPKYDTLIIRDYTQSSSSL

[8] = target: Metabotropic glutamate receptor 1 (Homo sapiens, UniProt Q13255); assay: Positive allosteric modulation of mGluR1
[9] = Cmax in rat brain at 10 mg/kg, po; assay type: ADME, organism-based; set-up: dose 10 mg/kg, route oral
Method in brief: (§1)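 Rats were dosed orally at 10 mg/kg in 20% β-CD. Snapshot drug levels were taken in portal vein, plasma and brain at 0.5, 1.0, 3.0 and 6.0 h. AUC, brain/plasma ratio, Cmax, Tmax and Vss were derived from these levels.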

[10] = Solubility of the compound in fasted state simulated intestinal fluid; assay type: physicochemical
[11] = Drug uptake in rat brain after 90 mins; assay type: ADME, tissue-based; details: read-out: Drug uptake
[12] = target: Metabotropic glutamate receptor 6 (Homo sapiens, UniProt O15303); assay: Positive allosteric modulation of mGluR6
[13] = target: Metabotropic glutamate receptor 4 (Homo sapiens, UniProt Q14833); assay: Positive allosteric modulation of mGluR4
[14] = system: Brain; assay: Ratio of AUC in rat brain to AUC in rat plasma at 10 mg/kg, po; assay type: ADME, organism-based; set-up: dose 10 mg/kg, route oral; method in brief: as §1
[15] = Plasma protein binding in human plasma
[16] = system: Metabotropic glutamate receptor 5 (Rattus norvegicus), P31424 [A809V]; assay: Positive allosteric modulation of wild type rat mGlu5 receptor A809V mutant expressed in human HEK293 cells assessed as glutamate concentration response curve at 1 uM; assay type: cell-based
Sequence of Metabotropic glutamate receptor 5 (Rattus norvegicus), P31424 [A809V] (P31424 whole entry A809V): as the sequence (P31424 whole entry) above, with A809V counted along it

[17] = AUC in rat brain at 10 mg/kg, po; assay type: ADME, organism-based; set-up: dose 10 mg/kg, route oral; method in brief: as §1
[18] = system: Rattus norvegicus; assay: Antipsychotic activity in rat assessed as reversal of amphetamine-induced hyperlocomotion at 100 mg/kg, po; assay type: functional, organism-based; set-up: dose 100 mg/kg
Method in brief: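 Rats given amphetamine to induce hyperlocomotion received the test agent orally at 100 mg/kg in 20% β-CD vehicle. Reversal of locomotor activity was measured.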

[19] = target: T2, Metabotropic glutamate receptor 5; assay: Positive allosteric modulation of human mGlu5 expressed in HEK293 cells relative to glutamate; assay type: cell-based
Target sequence in this assay (P41594 21-1212 limits assumed): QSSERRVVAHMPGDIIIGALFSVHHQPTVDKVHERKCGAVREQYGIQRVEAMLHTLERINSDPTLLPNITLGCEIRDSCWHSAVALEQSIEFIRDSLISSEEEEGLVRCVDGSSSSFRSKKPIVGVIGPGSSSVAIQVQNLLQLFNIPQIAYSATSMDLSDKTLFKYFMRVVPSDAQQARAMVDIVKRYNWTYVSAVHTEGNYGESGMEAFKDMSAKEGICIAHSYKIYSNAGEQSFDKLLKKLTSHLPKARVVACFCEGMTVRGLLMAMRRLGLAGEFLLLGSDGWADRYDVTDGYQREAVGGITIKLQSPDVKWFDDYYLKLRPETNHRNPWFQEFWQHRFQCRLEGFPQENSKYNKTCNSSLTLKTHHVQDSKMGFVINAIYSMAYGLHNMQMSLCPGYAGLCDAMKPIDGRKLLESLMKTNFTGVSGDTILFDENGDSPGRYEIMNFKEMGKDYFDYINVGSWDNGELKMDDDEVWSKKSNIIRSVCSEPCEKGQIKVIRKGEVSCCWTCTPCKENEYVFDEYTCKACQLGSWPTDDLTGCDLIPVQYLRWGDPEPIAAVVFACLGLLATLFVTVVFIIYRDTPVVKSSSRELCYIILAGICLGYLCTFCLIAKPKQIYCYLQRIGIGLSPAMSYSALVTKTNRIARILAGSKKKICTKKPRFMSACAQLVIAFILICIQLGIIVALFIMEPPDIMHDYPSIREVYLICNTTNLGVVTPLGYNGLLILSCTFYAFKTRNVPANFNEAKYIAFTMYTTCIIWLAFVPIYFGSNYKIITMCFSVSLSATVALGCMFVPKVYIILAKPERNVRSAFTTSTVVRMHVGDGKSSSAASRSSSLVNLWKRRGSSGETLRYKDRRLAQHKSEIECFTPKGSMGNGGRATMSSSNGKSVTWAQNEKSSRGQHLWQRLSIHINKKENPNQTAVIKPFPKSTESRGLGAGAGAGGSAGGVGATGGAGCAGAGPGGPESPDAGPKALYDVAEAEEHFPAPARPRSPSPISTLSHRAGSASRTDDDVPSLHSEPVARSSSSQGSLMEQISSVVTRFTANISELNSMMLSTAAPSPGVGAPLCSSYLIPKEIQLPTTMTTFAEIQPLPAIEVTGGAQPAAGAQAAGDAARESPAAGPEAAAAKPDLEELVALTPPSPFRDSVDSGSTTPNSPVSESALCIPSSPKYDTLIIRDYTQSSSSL

[20] = Plasma protein binding in rat plasma
[21] = target: T1, Metabotropic glutamate receptor 5; assay: Displacement of [3H]methoxyPEPy from rat mGluR5 expressed in human HEK293 cells after 1 hr by scintillation counter; assay type: cell-based
[22] = target: Metabotropic glutamate receptor 3 (Homo sapiens, UniProt Q14832); assay: Positive allosteric modulation of mGluR3
[23] = target: Metabotropic glutamate receptor 7 (Homo sapiens, UniProt Q14831); assay: Positive allosteric modulation of mGluR7
[24] = target: Metabotropic glutamate receptor 2 (Homo sapiens, UniProt Q14416); assay: Positive allosteric modulation of mGluR2
[25] = system: Metabotropic glutamate receptor 5 (Rattus norvegicus), P31424 [T780A]; assay: Positive allosteric modulation of wild type rat mGlu5 receptor T780A mutant expressed in human HEK293 cells assessed as glutamate concentration response curve at 1 uM; assay type: cell-based
Sequence of Metabotropic glutamate receptor 5 (Rattus norvegicus), P31424 [T780A] (P31424 whole entry T780A): as the sequence (P31424 whole entry) above, with T780A counted along it

[26] = target: Metabotropic glutamate receptor 5 (Rattus norvegicus) (UniProt P31424); assay: Positive allosteric modulation of wild type rat mGlu5 expressed in human HEK293 cells assessed as glutamate concentration response curve at 1 uM; assay type: cell-based
[27] = system: Rattus norvegicus; assay: Volume of distribution at steady state in rat at 10 mg/kg, po; assay type: ADME, organism-based; set-up: dose 10 mg/kg, route oral; details: in vivo; method in brief: as §1
[28] = system: Brain; assay: Tmax in rat brain at 10 mg/kg, po; assay type: ADME, organism-based; set-up: dose 10 mg/kg, route oral; details: in vivo; method in brief: as §1
[29] = system: Metabotropic glutamate receptor 5 (Rattus norvegicus), P31424 [P654F]; assay: Positive allosteric modulation of wild type rat mGlu5 receptor P654F mutant expressed in human HEK293 cells assessed as glutamate concentration response curve at 1 uM; assay type: cell-based
Sequence of Metabotropic glutamate receptor 5 (Rattus norvegicus), P31424 [P654F] (P31424 whole entry P654F): as the sequence (P31424 whole entry) above, with P654F counted along it

[30] = system: Plasma; assay: AUC in rat plasma at 10 mg/kg, po; assay type: ADME, organism-based; set-up: dose 10 mg/kg, route oral; details: in vivo; method in brief: as §1

Compound: CCCOc1ccc(C(=O)NC2CCCCC2)cn1
EC50 ([1]; hek293): Not Active

Compound: C[C@@H](NC(=O)c1ccc(OCc2cccc(F)c2)nc1)C(C)(C)C
Fu [3]: 1%
Emax [4]: 83%
fold change (FC) [4]: 8.2
half-life [5]: 5 h
EC50 [6]: > 10000 nM
EC50 [7]: 70 nM
EC50 [8]: > 10000 nM
Cmax [9]: 0.435 µM
solubility [10]: < 20 µg/mL
concentration at 1.5 h [11]: 7.4 µM
EC50 [12]: > 10000 nM
EC50 [13]: > 10000 nM
Ratio AUC [14]: 0.05
PPB [15]: ≥ 0.99
Activity [16]: inactive
AUC [17]: 1.2 µM·h
Activity [18]: Active
Emax [19]: 86%
fold change (FC) [19]: 10
PPB [20]: ≥ 0.99
Ki [21]: 153 nM
EC50 [22]: > 10000 nM
EC50 [23]: > 10000 nM
EC50 [24]: > 10000 nM
Activity [25]: inactive
fold change (FC) [26]: 5
Vdss [27]: 2.3 L/kg
Tmax [28]: 0.5 h
Activity [29]: inactive
AUC [30]: 23 µM·h

Compound: O=C(NC1CCOCC1)c1ccc(OCc2cccc(F)c2)nc1
EC50 ([1]; read-out: pEC50 (converted)): 1620 nM

Compound: O=C(NC1COC1)c1ccc(OCc2cccc(F)c2)nc1
EC50 ([1]; hek293): Not Active

Compound: CCCCOc1ccc(C(=O)Nc2ccc(F)cn2)cn1
Activity [2]: 9.5%
EC50 ([1]; read-out: EC50): 1900 nM

Compound: CCCCOc1ccc(C(=O)NC2CCCCC2)cn1
Activity [2]: 27%
EC50 ([1]; read-out: EC50): 2490 nM

Compound: CC(C)CCOc1ccc(C(=O)NC2CCCCC2)cn1
EC50 ([1]; read-out: EC50): 1140 nM

Compound: CCCCOc1ccc(C(=O)N(C)c2ccc(F)cc2F)cc1
EC50 ([1]; hek293): Not Active

Compound: C[C@@H](NC(=O)c1ccc(OCc2cccc(F)c2)cc1)C(C)(C)C
EC50 [7]: 180 nM
Emax [19]: 70%

Compound: CCCCOc1ccc(C(=O)Nc2ncc(F)cc2F)cc1
Activity [2]: 0%
EC50 ([1]; read-out: EC50): > 10000 nM

Compound: CCCC(C)Oc1ccc(C(=O)NC2CCCCC2)cn1 (stereo unspecified)
EC50 ([1]; hek293): Not Active

Compound: CCCCOc1ccc(C(=O)NC2CCCCC2)cc1
Activity [2]: 12%
EC50 ([1]; read-out: EC50): 607 nM

Compound: CCCCOc1ccc(C(=O)Nc2ccc(F)cc2F)cc1
EC50 ([1]; hek293, read-out: EC50): 33 nM
Ki [21]: > 100000 nM

Compound: CCCCOc1ccc(C(=O)Nc2ccc(F)cc2F)cn1
Activity [2]: 5%
EC50 ([1]; read-out: EC50): 725 nM

Compound: O=C(NC1CCOCC1)c1ccc(OCc2ccccc2)nc1
EC50 ([1]; read-out: EC50): 3810 nM

Compound: CCC(C)COc1ccc(C(=O)NC2CCCCC2)cn1 (racemic)
EC50 ([1]; read-out: EC50): 1080 nM

Compound: O=C(NC1CCCCC1)c1ccc(OCC2CC2)nc1
EC50 ([1]; hek293): Not Active

Compound: CCCCOc1ccc(C(=O)NC2CCC2)cc1
Activity [2]: 6.5%
EC50 ([1]; read-out: EC50): 5170 nM

Further compounds by falling EC50 ([1]; read-out: EC50), results first:

EC50 ([1]; read-out: EC50): 449 nM
Compound: CCCCCOc1ccc(C(=O)NC2CCCCC2)cn1

Activity [2]: 0%
EC50 ([1]; read-out: EC50): 446 nM
Compound: O=C(NC1CCCCC1)c1ccc(OCC2CCCC2)nc1

EC50 ([1]; read-out: EC50): 300 nM
Compound: O=C(NC1CCC1)c1ccc(OCc2cccc(F)c2)nc1

EC50 ([1]; read-out: EC50): 297 nM
Compound: O=C(NC1CCC1)c1ccc(OCc2ccccc2)nc1

EC50 ([1]; read-out: EC50): 251 nM
Compound: O=C(NC1CCCCC1)c1ccc(OCc2ccc(F)cc2)nc1

EC50 ([1]; read-out: EC50): 167 nM
Compound: C[C@H](NC(=O)c1ccc(OCc2cccc(F)c2)nc1)C1CCCCC1

EC50 ([1]; read-out: EC50): 136 nM
Compound: CC(C)(C)NC(=O)c1ccc(OCc2cccc(F)c2)nc1

EC50 ([1]; read-out: EC50): 83 nM
EC50 ([1]; read-out: pEC50 (converted)): 85.1 nM
Compound: O=C(N[C@@H](C1CC1)C(F)(F)F)c1ccc(OCc2cccc(F)c2)nc1

Activity [2]: 21%
EC50 ([1]; read-out: EC50): 34 nM
Compound: O=C(NC1CCCCC1)c1ccc(OCc2ccccc2)nc1

EC50 ([1]; read-out: EC50): 29 nM
Compound: O=C(NC1CCCCC1)c1ccc(OCc2cccc(F)c2)nc1

EC50 ([1]; read-out: EC50): 16 nM
Ki [21]: 195 nM
Compound: O=C(NC1CCC1)c1ccc(C#Cc2cccc(F)c2)nc1

EC50 ([1]; read-out: EC50): 15 nM
Compound: C[C@@H](NC(=O)c1ccc(OCc2cccc(F)c2)nc1)C1CCCCC1
